Assay outcomes: PubChem, several laboratories
iPSC survival up – increases survival of single human iPS cells. hiPSC single-cell survival, ATPlite luminescence; 100% = ROCK inhibitor wells, 0% = DMSO. 360,000 compounds, 0.044% hits. survival enhancement, % at 20 µM; in the data active means survival enhancement above about 18%;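 further: cells exposed to compounds for 16 hours before the ATP read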
rRNA inh HTS – inhibits bacterial ribosomal RNA function over humanized ribosomes; GFP signal change (wild-type ribosome), % (test concentration not listed); 350,000 compounds, 1.6% hits; E. coli WT GFP vs humanized-ribosome RFP mutants, fluorescence, 24 h; stronger effect = lower value; DMSO median 0, no signal -100;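 active means significant combined selectivity score with lowered wild-type GFP, culture density cut under 30%, mutant RFP and density less affected; inactive means any of these conditions unmet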
MT1-MMP act inh – MT1-MMP (human) activation inhibition. P50281. HT1080 RFP-PRO-GFP cells, GFP/RFP ratio fluorescence, overnight; percent of plate control window, DMSO zero. GFP/RFP ratio change, % at 20 µM. 360,000 compounds, 0.061% hits. AID 651647;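 active means GFP/RFP ratio change of at least 30% with cell ATP level not reduced by more than half and red fluorescence within 50% of control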
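Assay system – RFP-PRO-GFP reporter HT1080 cells · Compound dosing – single dose of 20 µM compound, 1% DMSO final · Incubation – overnight compound exposure at 37 °C · Measure – GFP/RFP fluorescence ratio · Benchmarks – DMSO wells and RFP-L50D-GFP cells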
SKN-1 block – blocks SKN-1 activity in C. elegans. inhibition, % at 21.8 µM. 360,000 compounds, 0.49% hits. C. elegans VP596 Pgst-4::GFP/RFP ratio, acrylamide-induced, 24 h;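 active means interference check ratio from 0.5 to 1.5 plus GFP to RFP signal ratio inhibition reaching or exceeding a fixed threshold, cut at about 30% in these data, passing the limit was not always enough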
DAGLB inhibitor – diacylglycerol lipase beta (human) inhibition. HEK293T DAGLB membrane lysate, EnzChek fluorogenic substrate. inhibition, % at 5.17 µM. 340,000 compounds, 0.059% hits. AID 504411; in the data active means inhibition above about 34%
Target sequence (Q8NCG7 whole entry, looked up): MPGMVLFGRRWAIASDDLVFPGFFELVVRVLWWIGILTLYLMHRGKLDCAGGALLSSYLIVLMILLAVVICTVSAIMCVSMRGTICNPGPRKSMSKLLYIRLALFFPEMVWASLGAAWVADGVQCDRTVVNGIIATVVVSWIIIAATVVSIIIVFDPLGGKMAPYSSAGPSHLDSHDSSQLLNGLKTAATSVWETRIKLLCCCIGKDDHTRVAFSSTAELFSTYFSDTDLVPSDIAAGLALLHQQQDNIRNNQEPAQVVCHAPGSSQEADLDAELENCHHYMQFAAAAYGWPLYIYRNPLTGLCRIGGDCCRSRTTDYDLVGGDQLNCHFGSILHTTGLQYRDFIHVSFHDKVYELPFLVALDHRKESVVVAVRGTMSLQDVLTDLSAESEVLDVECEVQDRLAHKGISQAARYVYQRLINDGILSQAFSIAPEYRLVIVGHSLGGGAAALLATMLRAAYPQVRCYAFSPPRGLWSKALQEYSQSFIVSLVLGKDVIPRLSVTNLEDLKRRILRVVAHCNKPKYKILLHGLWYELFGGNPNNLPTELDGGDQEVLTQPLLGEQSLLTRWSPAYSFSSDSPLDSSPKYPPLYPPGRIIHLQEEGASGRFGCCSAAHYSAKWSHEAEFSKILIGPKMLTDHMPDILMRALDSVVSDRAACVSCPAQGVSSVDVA
Cneo AK release – Cryptococcus neoformans lysis via adenylate kinase release. C. neoformans lysis, adenylate kinase release luminescence, 4 h; normalised: neutral wells 0, clomiphene wells 100. lysis activity, % at 15 µM. 360,000 compounds, 0.2% hits;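 active means mean lysis activity across replicates of at least 80%, whatever share of replicates individually reach that level; inactive means mean lysis activity below 80%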
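Test system: log-phase Cryptococcus neoformans yeast cells. Input: 5 × 10^6 yeast cells/mL. Medium: fresh YPD growth medium. Doses: single dose. Incubation: static 4 h at 37 °C with compound, 1 h detection. Measured by: luminescent adenylate kinase detection reagent. Read-out: signal increase indicating cell lysis. Benchmarks: Clomiphene.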
Numbers stand for hits; n = inactive; x = no result given; ! = repeats disagree. In the library only some 1.8% were active in any assay of this set; here they are far more common.

SMILES | iPSC survival up | rRNA inh HTS | MT1-MMP act inh | SKN-1 block | DAGLB inhibitor | Cneo AK release
CCCc1cc(C(=O)Nc2cc(OC)ccc2OC)cs1 | n | -31.9 | n | n | n | n
C[C@@H]1CN([C@H](C)CO)C(=O)c2cc(NC(=O)c3ccccc3)ccc2O[C@@H](C)CCCCO[C@@H]1CN(C)C(=O)c1ccncc1 | x | n | x | x | x | n
O=C1C=CC(c2c[nH]c3ccccc23)CC1 (stereo not drawn) | n | -14 | n | n | x | x
C[C@@H]1CN([C@H](C)CO)C(=O)c2cc(NC(=O)Nc3cccc4ccccc34)ccc2O[C@@H](C)CCCCO[C@@H]1CN(C)CC1CCCCC1 | x | n | x | x | x | n
COc1ccc(CN(C)C(=O)C23CC4CC(CC(Cl)(C4)C2)C3)c(OC)c1OC | n | -29 | n | n | n | n
COc1cccc(CN2[C@@H]3CNC[C@H]2C3c2ccc(-c3cccc(C#N)c3)cc2)c1 (stereo partly drawn) | x | n | x | x | x | x
O=C1NC(=S)NC1=Cc1ccccc1O | n | n | n | n | n | n
O=C(/C(C=Nc1ccc(Br)cc1)=C(/O)c1ccco1)C(F)(F)F | n | n | n | 74 | n | n
O=C(C[C@H]1C=C[C@H](NS(=O)(=O)c2ccc(F)cc2)[C@H](CO)O1)NCc1ccccc1F | x | n | x | x | x | x
CCOc1ccccc1NC(=O)C(CC(C)C)NC(=O)C1CCC(C)CC1 (stereo not drawn) | n | x | n | 41 | n | n
COc1ccccc1/C=C(/C(=O)OCC(=O)Nc1ccc(N(C)C)cc1)c1ccccc1 | n | x | n | n | n | x
Oc1cccc(C=Nc2cccc3ccccc23)c1O | n | -32 | n | n | n | n
Cn1cnc(S(=O)(=O)N[C@@H]2CC[C@H](CC(=O)Nc3ccc(-c4ccccc4)cc3)O[C@H]2CO)c1 | x | n | x | x | x | n
CC(=O)NC(Cc1ccc(F)c(F)c1)C(=O)NC1CCN(c2c(Cc3ccccc3)c(C)nc3ncnn23)CC1 (stereo not drawn) | n | n | n | n | n | n
COc1ccc(/C=C(\C#N)C(=O)N2CCOCC2)cc1Br | n | x | n | n | n | n
CCC(=O)N1[C@H](CO)[C@@H](c2ccccc2)C12CN(C(=O)c1cnccn1)C2 | x | n | x | x | x | x
COCC(=O)N1CC(=O)N2[C@H](C1)[C@H](c1ccc(Br)cc1)[C@@H]2CO | x | n | x | x | x | x
NC(=O)c1ccc(-c2noc(-c3ccccc3F)n2)cc1 | n | n | n | n | n | n
C[C@H]1CN([C@@H](C)CO)S(=O)(=O)c2ccc(C#CC3(O)CCCC3)cc2O[C@H]1CN(C)C | x | n | x | x | x | n
O=C(Nc1ccc(-c2nc3ncccc3o2)cc1)c1ccco1 | n | x | n | n | n | x
CCCN1C(=O)/C(=C/c2ccc3c(c2)OCO3)NC1=S | n | -24 | n | n | n | x
Cc1ccc(NS(=O)(=O)c2ccc(-c3csc(C)n3)s2)c(C)c1 | n | -38 | n | n | n | n
CNC(=S)NNC(=O)CSCc1c(Cl)cccc1Cl | n | -20.7 | n | n | x | n
CC(=O)c1cccc(NC(=S)NCCCCc2ccccc2)c1 | n | -34 | n | n | n | n
CC(=O)Nc1ccc(S(=O)(=O)N=S(C)C)cc1 | n | x | n | n | n | n
SMILES | iPSC survival up | rRNA inh HTS | MT1-MMP act inh | SKN-1 block | DAGLB inhibitor | Cneo AK release
N#Cc1cc(C(=O)c2cc(F)ccc2O)cn(Cc2ccccc2)c1=O | n | -24 | n | n | n | x
CCCCOc1ccc(C(=O)OC2CC(C)N(C)CC2C)cc1 (stereo not drawn) | n | x | n | 42 | n | n
COc1ccc(NC(C)(C)c2nnnn2-c2c(C)cccc2C)cc1 | n | -25.0 | n | n | n | x
NS(=O)(=O)c1cc(C(=O)OCC(=O)Nc2ccc(Cl)cc2[N+](=O)[O-])ccc1Cl | n | n | n | n | n | x
O=C(Nc1ccc(F)c(Cl)c1)c1cc(C2CCCN(S(=O)(=O)c3ccccc3)C2)on1 (stereo not drawn) | n | n | n | n | x | n
COC(=O)[C@H](Cc1ccccc1)NCCCn1cnc(C(=O)Nc2ccc(C)c(C)c2)n1 | n | -35.0 | n | n | n | n
O=C(c1ccc(Cl)cc1)c1cc([N+](=O)[O-])ccc1N1CCOCC1 | n | n | n | 66.7 | n | x
OC[C@H]1[C@H](c2ccc(-c3ccc(F)cc3)cc2)[C@@H]2CN(Cc3ccncc3)CCCCN12 | x | -19.1 | x | x | x | n
O=C(Nc1ccccc1)OCCCc1ccccc1 | n | n | n | 35 | n | n
O=C(COC(=O)c1ccc(Br)o1)Nc1ccc(S(=O)(=O)N2CCCC2)cc1 | n | x | n | 40 | n | n
O=C1c2ccccc2C(=O)N1CCc1nc(-c2ccncc2)no1 | n | x | n | n | n | n
c1csc(CSc2nc3ccccc3s2)c1 | n | x | n | 78 | n | x
Cc1ccc(Cl)cc1N(CC(=O)Nc1cccc(N(C)S(C)(=O)=O)c1)S(C)(=O)=O | n | n | n | n | n | x
O=C1Nc2ccc(F)cc2C12Nc1ccccc1-c1nnc(SCc3ccccc3)nc1O2 (stereo not drawn) | n | -17 | n | n | n | n
Cn1nc(-c2ccccc2)c(C(O)c2ccccc2C(F)(F)F)c1Cl (stereo not drawn) | 22 | x | n | n | n | n
O=C(C[C@@H]1C=C[C@@H](NC(=O)c2ccc(F)cc2)[C@H](CO)O1)NCc1ccncn1 | x | n | x | x | x | n
Cc1ccc(NC(=O)c2ncn(CCCN3CCN(c4ccccn4)CC3)n2)cc1C | n | -22.2 | n | n | n | n
S=C(c1cn(Cc2ccccc2)c2ccccc12)N1CCOCC1 | n | -29 | n | n | n | x
CC(=O)Nc1ccc2c(c1)C(=O)N(C)C[C@H](C)[C@@H](CN(C)C(C)=O)O2 | x | n | x | x | x | x
CNc1nc(N/N=C/c2ccc([N+](=O)[O-])cc2)nc(Nc2ccccc2)n1 | n | -40 | n | n | n | x
O=C(Cc1ccccn1)N1CC2(C1)[C@H](c1ccccc1)[C@@H](CO)N2C(=O)c1ccccc1 | x | n | x | x | x | x
CN(C)c1ccc(N=Nc2ccc(C(=O)O)cc2)cc1 | n | n | n | 41 | n | x
C=CCOc1cccc(C(=O)N2CCCC(Nc3ccc(F)cc3)C2)c1 (stereo not drawn) | n | -25.8 | n | n | n | n
CCCS(=O)(=O)N1CCC(C(=O)NCc2cccnc2)CC1 | n | x | n | 52 | n | x
O=C(O)c1ccc(Nc2nc(-c3ccc([N+](=O)[O-])cc3)nc3ccccc23)cc1 | n | -21 | n | n | n | n
CO[C@H]1CN(C)C(=O)c2ccc(NC(=O)Nc3cccc(F)c3)cc2OC[C@@H](C)N(C(=O)C2CC2)C[C@@H]1C | x | n | x | x | x | x
N#CCc1nc(CSc2nc3ccccc3o2)cs1 | n | n | n | n | n | n
